Here are results for 34 molecules from ChEMBL document CHEMBL4265912, “Design, synthesis and identification of novel substituted 2-amino thiazole analogues as potential anti-inflammatory agents targeting 5-lipoxygenase” (Eur J Med Chem, 2018).

In series [1] the target is T1, Polyunsaturated fatty acid 5-lipoxygenase (Homo sapiens) (UniProt P09917).
T1 sequence (whole entry): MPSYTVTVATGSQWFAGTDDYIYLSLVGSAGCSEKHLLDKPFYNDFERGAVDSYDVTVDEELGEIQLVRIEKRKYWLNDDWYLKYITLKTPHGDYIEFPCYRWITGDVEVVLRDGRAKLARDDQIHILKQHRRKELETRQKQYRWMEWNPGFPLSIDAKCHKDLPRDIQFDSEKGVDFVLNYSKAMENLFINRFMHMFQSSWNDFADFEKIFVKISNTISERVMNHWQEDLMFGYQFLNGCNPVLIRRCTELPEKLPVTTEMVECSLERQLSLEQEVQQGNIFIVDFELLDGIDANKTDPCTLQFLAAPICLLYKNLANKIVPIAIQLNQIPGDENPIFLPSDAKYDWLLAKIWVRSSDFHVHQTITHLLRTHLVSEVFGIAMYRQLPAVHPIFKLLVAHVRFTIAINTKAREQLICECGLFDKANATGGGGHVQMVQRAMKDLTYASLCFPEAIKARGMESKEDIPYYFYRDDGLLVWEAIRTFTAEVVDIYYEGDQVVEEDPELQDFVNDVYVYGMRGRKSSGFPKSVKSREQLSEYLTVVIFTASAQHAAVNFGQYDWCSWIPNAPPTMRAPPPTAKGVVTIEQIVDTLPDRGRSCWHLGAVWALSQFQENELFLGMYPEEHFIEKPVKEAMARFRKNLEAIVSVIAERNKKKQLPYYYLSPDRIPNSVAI
Description: Inhibition of recombinant human 5-LOX expressed in Escherichia coli BL21 at 10 uM using arachidonic acid as substrate by UV-vis spectrophotometric method relative to control. In outline:
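Partially purified human 5-LOX, expressed in E. coli BL21 (IPTG induction, ammonium sulfate precipitation, 100000 × g supernatant). Buffer: 25 mM HEPES pH 7.3, EDTA, 10 mM CaCl2, 4 mM ATP; compound in 2% DMSO added at 4 °C; started with 30 μM AA. 5-HPETE read at 236 nm. Single point at 10 μM; IC50 from inhibition-versus-concentration curves; three repeats.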

A short description of series [2]: Antioxidant activity assessed as DPPH radical scavenging activity at 20 uM measured after 30 mins. It counts as functional. In short, it runs like this: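 Test compound at 20 μM added to 0.1 mM DPPH in methanol, incubated 30 min at room temperature in dark; absorbance read at 517 nm; ascorbic acid reference; percent scavenging calculated; three repeats, mean ± SEM.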
In general terms: Loss of DPPH colour is used to gauge radical scavenging.

Series [3] addresses T2, Polyunsaturated fatty acid 5-lipoxygenase (Homo sapiens, UniProt P09917).
T2 sequence (P09917 whole entry): T1 sequence (whole entry)
Briefly: Inhibition of recombinant human 5-LOX expressed in Escherichia coli BL21 using arachidonic acid as substrate by UV-vis spectrophotometric method. In outline:
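Partially purified human 5-LOX, expressed in E. coli BL21 (IPTG induction, ammonium sulfate precipitation, 100000 × g supernatant). Buffer: 25 mM HEPES pH 7.3, EDTA, 10 mM CaCl2, 4 mM ATP; compound in 2% DMSO added at 4 °C; started with 30 μM AA.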

Series [4] has as its target T1, Polyunsaturated fatty acid 5-lipoxygenase (Homo sapiens). Briefly: Inhibition of recombinant human 5-LOX pseudoperoxidase activity expressed in Escherichia coli BL21 assessed as compound redox activity by measuring decrease in 13(S)-HpODE product formation at 10 uM by UV-vis spectrophotometric method. Details: scale not given: the % may be the effect or the level left. In short, it runs like this:
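Pseudoperoxidase: 10 μM inhibitor (1:1 to substrate) starts reaction in 50 mM potassium phosphate pH 7.4, 0.3 mM CaCl2, 0.1 mM EDTA, 200 μM ATP, 10 μM 13(S)-HPODE with 5-LOX; loss of hydroperoxide followed at 234 nm over 300 s, relative to control.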

Compound in series [5]: COc1ccc(-c2nc(N(c3ccccc3)c3ccccc3)sc2C(=O)c2ccccc2)cc1
Description: Competitive inhibition of recombinant human 5-LOX expressed in Escherichia coli BL21 assessed as Vmax for substrate at 5 uM using arachidonic acid as substrate by Lineweaver-Burk plot analysis (reference value: 0.39 +/- 0.02 nmol/min).

Compound in series [6]: COc1ccc(-c2nc(N(c3ccccc3)c3ccccc3)sc2C(=O)c2ccccc2)cc1
Description: Competitive inhibition of recombinant human 5-LOX expressed in Escherichia coli BL21 assessed as Vmax for substrate at 10 uM using arachidonic acid as substrate by Lineweaver-Burk plot analysis (reference value: 0.39 +/- 0.02 nmol/min).

Compound in series [7]: COc1ccc(-c2nc(N(c3ccccc3)c3ccccc3)sc2C(=O)c2ccccc2)cc1
Description: Competitive inhibition of recombinant human 5-LOX expressed in Escherichia coli BL21 assessed as Km for substrate at 5 uM using arachidonic acid as substrate by Lineweaver-Burk plot analysis (reference value: 0.42 +/- 0.15 microM).

Compound in series [8]: COc1ccc(-c2nc(N(c3ccccc3)c3ccccc3)sc2C(=O)c2ccccc2)cc1
Description: Competitive inhibition of recombinant human 5-LOX expressed in Escherichia coli BL21 assessed as Km for substrate at 10 uM using arachidonic acid as substrate by Lineweaver-Burk plot analysis (reference value: 0.42 +/- 0.15 microM).

Compound in series [9]: O=C(NC(=S)N1CCN(c2ccccc2)CC1)c1ccccc1
Briefly: Mixed non-competitive inhibition of recombinant human 5-LOX expressed in Escherichia coli BL21 assessed as Vmax for substrate at 5 uM using arachidonic acid as substrate by Lineweaver-Burk plot analysis (reference value: 0.48 +/- 0.02 nmol/min).

Compound in series [10]: O=C(NC(=S)N1CCN(c2ccccc2)CC1)c1ccccc1
Briefly: Mixed non-competitive inhibition of recombinant human 5-LOX expressed in Escherichia coli BL21 assessed as Vmax for substrate at 10 uM using arachidonic acid as substrate by Lineweaver-Burk plot analysis (reference value: 0.48 +/- 0.02 nmol/min).

Compound in series [11]: O=C(NC(=S)N1CCN(c2ccccc2)CC1)c1ccccc1
Description: Mixed non-competitive inhibition of recombinant human 5-LOX expressed in Escherichia coli BL21 assessed as Km for substrate at 5 uM using arachidonic acid as substrate by Lineweaver-Burk plot analysis (reference value: 0.7761 +/- 0.22 microM).

Compound in series [12]: O=C(NC(=S)N1CCN(c2ccccc2)CC1)c1ccccc1
Description: Mixed non-competitive inhibition of recombinant human 5-LOX expressed in Escherichia coli BL21 assessed as Km for substrate at 10 uM using arachidonic acid as substrate by Lineweaver-Burk plot analysis (reference value: 0.7761 +/- 0.22 microM).

A word on the inhibition: it is the drop in the measured response relative to a control, in per cent. What is called IC50 is the concentration that gives 50% inhibition. By Vmax is commonly meant the rate approached at saturating substrate. One may read the Km as the concentration of substrate that gives half-maximal velocity.

For `O=C(NC(=S)N1CCN(c2ccccc2)CC1)c1ccc(F)cc1`, in series [1], the inhibition worked out at 23.6%. Further, in series [2], the Activity turned out to be 6.3%.

As for `O=C(c1ccccc1)c1sc(N2CCCC2)nc1-c1ccccc1`, the inhibition in [1] was 75.3%. Further, the Activity in series [2] was -2.9%.

For the molecule `O=C(c1ccccc1)c1sc(N2CCOCC2)nc1-c1ccc(F)cc1`, in [1], the inhibition stood at 50.2%. The Activity in [2] is -0.8%.

Take `COc1ccc(C(=O)NC(=S)N2CCCCC2)cc1`: the inhibition in [1] stood at 86%. Besides, the Activity in series [2] came to 21.8%. Also, the IC50 in [3] stood at 3300 nM.

`O=C(NC(=S)N1CCCC1)c1ccccc1`: the inhibition in series [1] worked out at 24.5%. Further, the Activity in [2] turned out to be 25.6%.

Regarding `O=C(c1ccccc1)c1sc(N(c2ccccc2)c2ccccc2)nc1-c1ccccc1`, the inhibition in [1] turned out to be 48.6%. Moreover, in series [2], the Activity was -4.7%.

`O=C(NC(=S)N1CCCCC1)c1ccccc1`: the inhibition in [1] was 56.8%. Moreover, in series [2], the Activity amounted to 23.7%.

With `O=C(NC(=S)N(c1ccccc1)c1ccccc1)c1ccccc1`, the inhibition in [1] was 73.3%. Besides, the Activity in series [2] amounted to 11.3%.

Consider `O=C(c1ccccc1)c1sc(N2CCN(c3ccccc3)CC2)nc1-c1ccc([N+](=O)[O-])cc1`, for which the inhibition in [1] came to 67.8%. In series [2], the Activity was 8.2%.

As for `O=C1O[C@H]([C@@H](O)CO)C(O)=C1O`, the Activity in series [2] came to 84.1%.

With `O=C(NC(=S)N1CCN(c2ccccc2)CC1)c1ccc([N+](=O)[O-])cc1`, the inhibition in series [1] is 76.6%. For the same molecule, in series [2], the Activity came to 20.3%.

Take `O=C(c1ccccc1)c1sc(N2CCOCC2)nc1-c1ccccc1`: in series [1], the inhibition was found to be 85.3%. Besides, the Activity amounted to 9.5% in series [2] and 2.1% in series [4]. Besides, the IC50 in series [3] turned out to be 2300 nM.

`CN(Cc1ccccc1)C(=S)NC(=O)c1ccccc1`: in series [1], the inhibition worked out at 80.7%. In [2], the Activity stood at 18.4%.

In the case of `COc1ccc(-c2nc(N(C)Cc3ccccc3)sc2C(=O)c2ccccc2)cc1`, the inhibition in series [1] was 17.7%. Moreover, the Activity in [2] is -1.9%.

With `O=C(c1ccccc1)c1sc(N2CCN(c3ccccc3)CC2)nc1-c1ccccc1`, the inhibition in series [1] came out at 38.3%. Further, in series [2], the Activity was -0.7%.

`O=C(c1ccccc1)c1sc(N2CCCCC2)nc1-c1ccccc1`: the inhibition in [1] was determined as 85.2%. In addition, the results for the Activity in [2] and in series [4] were 8.5% and 0.6%, respectively. In addition, the IC50 in [3] was determined as 3100 nM.

As to `O=C(NC(=S)N(c1ccccc1)c1ccccc1)c1ccc([N+](=O)[O-])cc1`, in series [1], the inhibition stood at 30.9%. In addition, the Activity in series [2] turned out to be 4.7%.

For the molecule `COc1ccc(C(=O)NC(=S)N2CCOCC2)cc1`, the inhibition in [1] was determined as 68.3%. Besides, the Activity in [2] was 3.9%.

In the case of `O=C(NC(=S)N1CCN(c2ccccc2)CC1)c1ccccc1`, the inhibition in series [1] worked out at 91.3%. Also, the figures for the Activity in [2] and in series [4] were 24.1% and -46.2%, respectively. Also, the IC50 in [3] amounted to 1400 nM.

On to `CN(c1ccccc1)c1nc(-c2ccccc2)c(C(=O)c2ccccc2)s1`, for which the inhibition in series [1] came to 67.8%. In addition, in [2], the Activity was found to be 4.6%.

For `COc1ccc(C(=O)NC(=S)N(C)Cc2ccccc2)cc1`, the inhibition in [1] was 26.5%. In addition, in series [2], the Activity came out at 7.4%.

As for `COc1ccc(-c2nc(N3CCCCC3)sc2C(=O)c2ccccc2)cc1`, in series [1], the inhibition is 62%. Further, the Activity in [2] came out at 9.6%.

`CN(C(=S)NC(=O)c1ccccc1)c1ccccc1`: the inhibition in [1] stood at 78.7%. Further, the Activity in series [2] was 13.2%.

Take `O=C(c1ccccc1)c1sc(N(c2ccccc2)c2ccccc2)nc1-c1ccc([N+](=O)[O-])cc1`: the inhibition in series [1] turned out to be 79.6%. Besides, the Activity in series [2] is -2.8%.

`O=C(NC(=S)N1CCOCC1)c1ccccc1`: in series [1], the inhibition is 79.4%. Also, in series [2], the Activity stood at 19.1%.

On to `CN(Cc1ccccc1)c1nc(-c2ccccc2)c(C(=O)c2ccccc2)s1`, for which the inhibition in series [1] was determined as 53.1%. For the same molecule, the Activity in [2] was 3.6%.

`COc1ccc(-c2nc(N3CCN(c4ccccc4)CC3)sc2C(=O)c2ccccc2)cc1`: the inhibition in [1] is 53.1%. Moreover, in series [2], the Activity turned out to be 7.8%.

As to `O=C(NC(=S)N1CCOCC1)c1ccc(F)cc1`, the inhibition in [1] came out at 29.5%. Also, the Activity in [2] came to 9.1%.

For `COc1ccc(C(=O)NC(=S)N(c2ccccc2)c2ccccc2)cc1`, the inhibition in series [1] was 19.2%. The Activity in series [2] stood at 8.1%.

Take `COc1ccc(-c2nc(N(c3ccccc3)c3ccccc3)sc2C(=O)c2ccccc2)cc1`: the inhibition in [1] was 92.8%. The Activity in series [2] is 11.8%; in [4] it was 29.4%. Further, the half-maximal inhibitory concentration (IC50) in series [3] stood at 900 nM.

On to `O=C(NC(=S)N1CCCCC1)c1ccc(F)cc1`, for which the inhibition in series [1] came out at 80.7%. For the same molecule, the Activity in series [2] was determined as 5.9%. Besides, in [3], the IC50 came out at 3800 nM.

For the molecule `CC(c1cc2ccccc2s1)N(O)C(N)=O` (configuration not stated), the Activity in series [2] is 17.8%.

With `COc1ccc(C(=O)NC(=S)N2CCN(c3ccccc3)CC2)cc1`, the inhibition in [1] came to 36.8%. Further, in series [2], the Activity stood at 3.7%.

B1: Polyunsaturated fatty acid 5-lipoxygenase (Homo sapiens), P09917 (protein)
chain: T1 sequence (whole entry)
In the case of B1, the Vmax turned out to be 0.38 nmol/min in series [5], 0.38 nmol/min in series [6], 0.4 nmol/min in [9] and 0.34 nmol/min in series [10]. Besides, the Km in series [7] stood at 0.99 µM; in series [8], 1.51 µM; in series [11] it was 0.79 µM; in [12] it was 0.767 µM.
